Jurkat NFkB inh – inhibitors of the PMA/ionomycin-induced NF-kB reporter in Jurkat cells; PMA/ionomycin-induced NF-kB luciferase reporter, luminescence; inhibition, % at 4 µM; hit rate 0.53% among 330,000; AID 435003; in the data active means inhibition above about 50%
GalR3 antag – antagonists of human GalR3 | O60755 | HEK293 GalR3-CNG cAMP membrane potential fluorescence; galR3 body fused to GalR1 C-terminus | inhibition, % at 3 µM | hit rate 0.44% among 360,000 | AID 651719;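 active means inhibition above the screen-wide average plus 3 SD, cut at about 13% in these data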;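 further: forskolin and galanin both at EC90 stimulate the cells; cAMP rise reported by CNG channel membrane potential dye signal; 0% = forskolin plus galanin with DMSO and 100% = forskolin alone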
NR2E3 ag-1 – activates human photoreceptor nuclear receptor NR2E3 | hit rate 0.12% among 320,000 | inhibition of corepressor binding, % at 4.78 µM | Q9Y5X4 | GST-NR2E3/biotin-RetCOR TR-FRET, 1536-well;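 active means percent inhibition above the cutoff of mean plus 3 SD of all tested compounds, set per screening campaign, cut at about 20% in these data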;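 further: 0% = DMSO wells and 100% = biotin wells as full block of FRET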
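Assay system: NR2E3–RetCOR corepressor complex. Quantity: 1.35 nM GST-NR2E3. Buffer or medium: pH 7.5 Tris-based buffer. Reagent: biotinylated RetCOR corepressor at 7 nM final. Schedule: 5 h at 4 °C. Detection: TR-FRET, emission read at 617 and 671 nm. Replicates: one well per compound, singlicate testing.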
697 NFkB inh – lowers PMA/ionomycin-induced NF-kB signal in 697 B cells; 697 B-cell NF-kB luciferase reporter, 16 h; inhibition, % at 4 µM; hit rate 0.33% among 330,000; in the data active means inhibition above about 35%
JMJD2C inh – blocks human GASC-1 demethylase activity; Q9H3R0; GST-JMJD2C(1-420) H3K9me3 demethylation, DELFIA europium; inhibition, % at 2.35 µM; AID 2099; hit rate 0.069% among 330,000;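 active means more than half of a compound's replicate wells show inhibition beyond 50%, single wells judged on their own value; inconclusive means some, but no more than half, of replicates pass 50% inhibition; inactive means no replicate passes 50% inhibition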;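 further: signal counts dimethyl H3K9 product captured on neutravidin plate; 0% = median of DMSO wells and 100% = 0.3 times that DMSO median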
Target sequence (Q9H3R0 1-420 limits assumed): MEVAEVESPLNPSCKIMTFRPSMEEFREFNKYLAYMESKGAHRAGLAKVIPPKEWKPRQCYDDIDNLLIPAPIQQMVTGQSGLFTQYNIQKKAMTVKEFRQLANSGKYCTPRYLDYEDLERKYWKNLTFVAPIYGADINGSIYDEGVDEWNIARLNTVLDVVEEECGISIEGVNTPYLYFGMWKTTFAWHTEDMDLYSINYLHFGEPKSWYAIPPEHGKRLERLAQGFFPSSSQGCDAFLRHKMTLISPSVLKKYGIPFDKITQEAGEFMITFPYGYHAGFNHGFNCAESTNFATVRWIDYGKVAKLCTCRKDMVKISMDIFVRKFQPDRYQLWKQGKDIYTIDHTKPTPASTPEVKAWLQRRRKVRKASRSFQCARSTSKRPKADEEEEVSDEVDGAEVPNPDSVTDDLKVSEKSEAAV
NR2E3 ag-2 – agonists of human NR2E3 nuclear receptor; Q9Y5X4; CHO-S Gal4-NCOR/VP16-NR2E3 two-hybrid, luciferase; inhibition of corepressor binding, % at 3.98 µM; hit rate 0.35% among 360,000; AID 602229;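 active means inhibition above the mean of all tested compounds plus 3 SD, cut at about 70% in these data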;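 further: 0% = DMSO with NR2E3 transfected cells and 100% = cells lacking NR2E3 construct; higher means lower luciferase signal from less NR2E3 corepressor binding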
NR2E3 ag conf – confirmation of human NR2E3 agonists; CHO-S mammalian two-hybrid NR2E3-NCOR, luciferase luminescence; shares compounds with NR2E3 ag-2; hit rate 51% among 2,300; inhibition, % at 3.98 µM;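 active means average inhibition above a cutoff equal to the mean inhibition of all tested compounds plus one SD, cut at about 70% in these data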;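 further: 0% = DMSO in NR2E3 cells and 100% = DMSO in cells lacking NR2E3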
VP16 counter – GAL4-VP16 reporter inhibition in NR2E3 agonist counterscreen; shares compounds with NR2E3 ag-2; CHO-S GAL4-VP16 luciferase reporter, luminescence; inhibition, % at 3.98 µM; hit rate 29% among 2,300;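 active means mean inhibition above a cutoff equal to the average over all tested compounds plus one standard deviation, cut at about 70% in these data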;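 further: luciferase from a UAS reporter driven by GAL4-VP16 transactivation; 0% = DMSO with VP16-transfected cells and 100% = DMSO with cells lacking VP16; higher means less reporter light so more repression of VP16 activity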
* hit, by the source's call; ? = inconclusive; . = no result shown. Only some compounds are listed: those with a hit (about 1.5% of all), similar ones and a draw of the others.

SMILES	Jurkat NFkB inh	GalR3 antag	NR2E3 ag-1	697 NFkB inh	JMJD2C inh	NR2E3 ag-2	NR2E3 ag conf	VP16 counter
O=C1c2ccccc2C(Nc2cccnc2)N1Cc1ccccc1Cl (configuration not stated)	-12	.	3	-14	-4	-8	.	.
CC(NC(=O)c1ccc(C(=O)c2ccccc2)cc1)c1ccc(S(N)(=O)=O)cc1 (configuration not stated)	-6	-3	.	1	.	-17	.	.
CC(Oc1ccc(Br)cc1)C(=O)Nc1nc(-c2ccccn2)cs1 (configuration not stated)	4	-2	-3	1	-6	76*	19	13
C=CCn1c(SCC(=O)Nc2sccc2C(N)=O)nc2sc(CC)cc2c1=O	-4	-5	2	-52	-3	59	62	57
COc1ccc(CNCCc2ccc(Cl)cc2)cc1OCc1ccccc1	14	.	-1	-10	-6	48	82*	71*
CCOC(=O)CC1COCCN1Cc1cn[nH]c1-c1cc(OC)c(OC)c(OC)c1 (configuration not stated)	12	0	1	30	-4	8	.	.
CC[C@@]12C(=O)N(c3cccc(F)c3)C(=O)N1[C@H](c1ccc(Br)cc1)[C@@H]1C(=O)N(C(C)(C)C)C(=O)[C@@H]12	2	-6	-2	0	2	-39	.	.
COC(=O)C(NC(=O)c1ccc(Cl)cc1)(Nc1nc(C)cs1)C(F)(F)F (configuration not stated)	-2	-5	-2	2	0	4	.	.
COC(=O)c1ccc(C(=O)N=c2sccn2C)cc1	-51	-9	-1	-54	0	-93	.	.
O=C(CSc1nnnn1-c1ccccc1)Nc1ccc(Cl)cc1	4	-4	0	17	3	-19	.	.
Cc1c(C(=O)N2CCCCC2)oc2ccc(S(=O)(=O)N3CC(C)CC(C)C3)cc12 (configuration not stated)	24	.	-6	-48	2	77*	73*	63
CC1(C(=O)Nc2cccc(C#N)c2)CCN1C(=O)Cc1ccc(-c2ccccc2)cc1 (configuration not stated)	.	-3	.	.	.	91*	98*	90*
CCCC(CC)Sc1nc2c([nH]1)c(=S)n(C)c(=O)n2C (configuration not stated)	.	-5	.	.	.	78*	22	-11
O=C(Nc1ccccc1Cl)c1cc(C2CCCN(C(=O)c3cccs3)C2)on1 (configuration not stated)	.	-5	.	.	.	-28	.	.
COc1ccc(CN2CCC2(C)C(=O)NCc2ccc3c(c2)OCO3)c2ccccc12 (configuration not stated)	.	1	.	.	.	-21	.	.
CC12CCC(=O)C=C1CCC1C2CCC2(C)C(c3csc(N)n3)CCC12 (configuration not stated)	.	3	.	.	.	75*	94*	76*
O=C1NC(=S)S/C1=C\c1cc(Cl)cc(Cl)c1O	.	-5	.	.	.	66	73*	60
CC(C)OC(=O)NCCOC(=O)Nc1ccc(Cl)c(Cl)c1	3	-3	-1	-5	-3	64	92*	74*
C=CC[C@@H](CC(=O)N(CCO)Cc1ccccc1)C(=O)N[C@@H](C)COC(=O)[C@@H](CC=C)Cc1ccc(F)cc1	16	0	.	3	2	-10	.	.
O=c1c2c(nc3c(-c4ccc(Cl)cc4)c[nH]n13)CCC2	-18	-1	-6	4	20	77*	66	50
O=c1cc(N2CCN(c3ccccc3)CC2)[nH]c(=O)n1C1CCCCC1	-10	-3	0	-30	1	54	92*	19
CC(C)(C)c1csc(NC(=O)c2ccc3nccnc3c2)n1	-100	-2	3	-95	1	-122	.	.
CC(=NNC(=S)N1CCC1)c1ccccn1	.	-1	.	.	.	75*	-2	4
C=Cc1ccc(Cn2nc(-c3ccc(C)cc3)ccc2=O)cc1	1	-9	-6	4	4	50	87*	72*
CC(C)COc1ccc(S(=O)(=O)NNC(=O)c2cc3ccccc3o2)cc1	2	-4	0	-26	-5	75*	76*	68
SMILES	Jurkat NFkB inh	GalR3 antag	NR2E3 ag-1	697 NFkB inh	JMJD2C inh	NR2E3 ag-2	NR2E3 ag conf	VP16 counter
O=C(O)c1ccc2c(c1)C(=O)/C(=C/c1ccccc1)C2=O	0	-3	5	2	-5	-16	.	.
CC1CCN(c2nc3ccc(C(=O)NCCCN4CCCCC4)cc3s2)CC1	-45	0	2	-80	7	-101	.	.
CC(C)N(C)c1ncnc2c1ncn2[C@H]1CN(Cc2ccncc2)C[C@@H](CO)O1	.	-7	.	.	.	-19	.	.
COc1cnc(-c2ccccn2)nc1Oc1ccccc1	10	2	2	3	-14	59	22	-20
CC(C)NC(=S)N/N=C1\CCCCC1C1CCCCC1 (configuration not stated)	9	-5	1	12	2	67	-16	0
O=c1cc(C(F)(F)F)nc(SCc2cccc3ccccc23)[nH]1	8	-1	-1	1	-1	100*	98*	84*
O=C(CCN1C(=O)S/C(=C\c2ccc(Cl)cc2)C1=O)Nc1ccc(C(=O)O)cc1	2	-2	2	-19	0	-20	.	.
CCCCOc1cccc(C2C(C(=O)c3ccc(C)o3)=C(O)C(=O)N2Cc2ccco2)c1 (configuration not stated)	6	-1	.	15	0	22	.	.
CSC(=Nc1ccccc1)N=C(SCc1ccccc1)N(C)C	.	13	.	.	.	86*	87*	53
COC(=O)c1c(-c2ccc(C)cc2)csc1NC(=O)c1c(-c2ccccc2)noc1C	-46	-4	-4	-199	-2	.	.	.
CCCc1ccc(C(C)NC(=S)NC2CCCCC2)cc1 (configuration not stated)	27	-4	.	-9	-2	51	42	51
C=CCNCCOCCOc1ccccc1-c1ccccc1	5	-9	4	-4	-3	-8	.	.
CC1(C)CC(=O)/C(=C(/O)CCCN2C(=O)c3ccccc3C2=O)C(=NC(C)(C)C)C1	-27	-1	-2	-4	-17	1	.	.
O=C(Cn1cnc2c(NCc3ccccc3)ncnc21)N1CCN(c2ccccn2)CC1	.	2	.	14	.	-14	.	.
O=C(NC(=O)N1CCN(c2cccc(Cl)c2)CC1)c1ccc(Cl)cc1	12	-2	0	33	-10	80*	95*	54
